Screens as filed in PubChem BioAssay.
AHR act: activators of human aryl hydrocarbon receptor | activation, % at 5 µM | AHR-responsive luciferase reporter cells, luminescence | AID 2796 | actives 2.5% (n = 320,000); in the data active = activation above about 47%;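 note: 0% = vehicle wells and 100% = reference agonist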
HDAC3 inh: blocks human histone deacetylase 3; recombinant HDAC3, fluorogenic peptide/trypsin coupled, fluorescence; inhibition, % at 8.3 µM; actives 0.15% (n = 320,000); O15379; AID 2718; in the data active = inhibition above about 26%, passing the limit was not always enough
CTSL1 counter: blocks F. hepatica cathepsin L1 in PFM18AAP counter-screen. recombinant F. hepatica cathepsin L1, Z-Leu-Arg-MCA fluorescence. inhibition, % at 5.96 µM. actives 0.49% (n = 300,000). AID 1906;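 active = inhibition above the mean of all tested compounds plus 3 SD, set per screening campaign, cut at about 17% in these data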;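 note: 0% = plate median of test compound wells and 100% = 1 µM Z-Phe-Ala-diazomethylketone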
FXN GAA850 act: activators of GAA850 frataxin (FXN) promoter | activation, % at 6 µM | actives 0.56% (n = 360,000) | HEK293 lucGAA850 FXN promoter luciferase reporter, 24 h; percent of 10 µM SAHA response;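 active = activation above the average of all compounds screened plus 3 SD, cutoff fixed separately per campaign, cut at about 7.5% in these data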;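 note: 0% = DMSO wells and 100% = 10 µM SAHA wells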
M18AAP inhibitor: blocks P. falciparum M18 aspartyl aminopeptidase. recombinant PfM18AAP, H-Glu-NHMec fluorogenic cleavage. inhibition, % at 7.35 µM. actives 1.2% (n = 290,000). AID 1822;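 active = inhibition above the campaign mean inhibition over all tested compounds plus 3 SD, cut at about 28% in these data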;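 note: 0% = plate median of test compound wells and 100% = 2 mM ZnCl2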
SENP1 inh: blocks the human SENP1 SUMO protease catalytic domain; recombinant SENP1 catalytic domain, CyPet-SUMO1-YPet FRET cleavage; actives 0.21% (n = 360,000); inhibition, % at 10 µM;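 active = inhibition at least 30% at 10 µM, raw YFP signal under a set limit, fluorescence ratio 0.5 to 1.5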;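 note: 0% = enzyme with DMSO and 100% = no enzyme wells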
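Test system: recombinant human SENP1 catalytic domain, His6-tagged / Medium: pH 8 Tris buffer with EDTA, NaCl, BME, BSA, NP40, catalase / Also added: SUMO1 FRET substrate flanked by Cypet and Ypet, 25 nM / Times: 50 min reaction at room temperature / Signal: FRET, CFP and YFP emission / Control set: no-enzyme low control and enzyme-plus-DMSO high control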
GAA30 FXN cntr: activates GAA30 frataxin promoter, counter-screen for GAA850 activators | activation, % at 6 µM | shares compounds with FXN GAA850 act | HEK293 lucGAA30 FXN promoter luciferase, 24 h; DMSO = 0%, 5 µM ipriflavone = 100% | actives 66% (n = 1,900) | AID 588350;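 active = mean activation above the mean of solvent-only control wells plus 3 SD, cut at about 22% in these data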;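 note: counterscreen of GAA850 promoter hits where activity marks nonselective or luminescence artifacts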
FXN GAA850 conf: GAA850 FXN promoter activation confirmation; HEK293 lucGAA850 FXN promoter luciferase reporter, 24 h; 100% = activation by SAHA; actives 86% (n = 1,900); activation, % at 6 µM; AID 588351; shares compounds with FXN GAA850 act;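 active = mean activation above a set limit taken from the primary screen, cut at about 8% in these data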;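 note: 0% = DMSO wells and 100% = 10 µM SAHA wells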
The depositor's hits bear a star. The list is not random: actives were taken first. Their share in the collection is about 4.2%.

`Cc1cccc(C)c1Nc1nnc(SCc2nc3ccccc3s2)s1` gave AHR act 18, HDAC3 inh 6, CTSL1 counter 2, FXN GAA850 act 8.6*, M18AAP inhibitor 0, SENP1 inh -41, GAA30 FXN cntr 121* and FXN GAA850 conf 43*.
N#Cc1nc(-c2ccccc2Cl)oc1N1CCCCC1 was read as AHR act 27, HDAC3 inh -22, CTSL1 counter 3, FXN GAA850 act 8.7*, M18AAP inhibitor 2, SENP1 inh 0, GAA30 FXN cntr 56* and FXN GAA850 conf 26*.
CCc1ccc(OCC(=O)Nc2ccc(-c3nc4ccccc4o3)c(O)c2)cc1 was read as AHR act 6, HDAC3 inh -1, CTSL1 counter -2, FXN GAA850 act 0, M18AAP inhibitor -5 and SENP1 inh 0.
Screening Cc1ccc(/C=C/c2nc3ccccc3[nH]2)o1 returned AHR act 45, HDAC3 inh 0, CTSL1 counter 5, FXN GAA850 act 8.9*, M18AAP inhibitor 2, SENP1 inh -37, GAA30 FXN cntr 114* and FXN GAA850 conf 38*.
For O=S(=O)(c1ccc(-c2ccon2)s1)N1CCN(c2ccccn2)CC1 the results were AHR act 1, HDAC3 inh 2, CTSL1 counter -1, FXN GAA850 act 2, M18AAP inhibitor -4 and SENP1 inh 2.
For CCCCC(=O)/C=C/n1c(=S)oc2ccccc21 the results were AHR act 2, HDAC3 inh 1, CTSL1 counter 4, FXN GAA850 act 8.5*, M18AAP inhibitor 3, SENP1 inh 0, GAA30 FXN cntr -20 and FXN GAA850 conf 23*.
N#Cc1nc(COc2ccccc2F)oc1N1CCCCCC1 was read as AHR act 36, HDAC3 inh inconclusive, CTSL1 counter -2, FXN GAA850 act 9.6*, M18AAP inhibitor 10, SENP1 inh 2, GAA30 FXN cntr 47* and FXN GAA850 conf 24*.
For CN1C2CCC1CC(NC(=O)CSCc1ccc(Cl)cc1Cl)C2 (centres undefined) the results were AHR act -4, HDAC3 inh -6, CTSL1 counter -2, FXN GAA850 act 1, M18AAP inhibitor -1 and SENP1 inh 2.
Screening CCCn1cnc2c(SCc3ccccc3)nc(N)nc21 returned FXN GAA850 act 6 and SENP1 inh 1.
O=C(N/N=C/C(Br)=C/c1ccccc1)NC1CCCCC1 was read as AHR act 27, HDAC3 inh 2, CTSL1 counter 3, FXN GAA850 act 9.8*, M18AAP inhibitor 11, SENP1 inh -1, GAA30 FXN cntr 51* and FXN GAA850 conf 22*.
For CCCCn1cnc2c(SCc3ccc(Br)cc3)nc(N)nc21 the results were FXN GAA850 act 7.8*, SENP1 inh -1, GAA30 FXN cntr 29* and FXN GAA850 conf 18*.
CCNc1nc(N)nc(Oc2ccc(OCCOc3ccc(Cl)cc3Cl)nn2)n1 was read as AHR act -1, HDAC3 inh 6, CTSL1 counter 6, FXN GAA850 act 13*, M18AAP inhibitor -7, SENP1 inh 1, GAA30 FXN cntr 16 and FXN GAA850 conf 8.6*.
Screening CCOC(=O)c1ccc(CSC(=N)N)o1 returned AHR act -1, HDAC3 inh -1, CTSL1 counter 4, FXN GAA850 act 7, M18AAP inhibitor -6 and SENP1 inh 3.
For CCc1ccc(O)c(-c2cc(C(=O)Nc3cccnc3)[nH]n2)c1 the results were AHR act 8, HDAC3 inh 3, CTSL1 counter -1, FXN GAA850 act 7.8*, M18AAP inhibitor 5, SENP1 inh 3, GAA30 FXN cntr 97* and FXN GAA850 conf 31*.
For O=C(Nc1ccccc1)c1cccc(N2C(=O)C3C4CC(C(Br)C4Br)C3C2=O)c1 (centres undefined) the results were AHR act 0, HDAC3 inh 7, CTSL1 counter -3, FXN GAA850 act 0, M18AAP inhibitor -6 and SENP1 inh 2.
O=C(COc1cc2oc(=O)cc(-c3ccccc3)c2cc1Cl)NC(Cc1c[nH]c2ccc(O)cc12)C(=O)O (centres undefined) was read as AHR act 1, HDAC3 inh 3, CTSL1 counter 6, FXN GAA850 act 1, M18AAP inhibitor -2 and SENP1 inh -8.
`COc1ccc(C(=O)Nc2nc3ccccc3s2)cc1OC` gave AHR act 12, HDAC3 inh 4, CTSL1 counter 5, FXN GAA850 act 11*, M18AAP inhibitor 6, SENP1 inh -2, GAA30 FXN cntr 116* and FXN GAA850 conf 29*.
For O=C(NC1CCCCC1)C(=O)c1c[nH]c2ccccc12 the results were AHR act -2, HDAC3 inh 7, CTSL1 counter 2, FXN GAA850 act 8.3*, M18AAP inhibitor 5, SENP1 inh 0, GAA30 FXN cntr 85* and FXN GAA850 conf 28*.
For O=[N+]([O-])c1c(Nc2ccccc2O)cc(Cl)c2nonc12 the results were HDAC3 inh 7, FXN GAA850 act 11*, M18AAP inhibitor 1, SENP1 inh 4, GAA30 FXN cntr -79 and FXN GAA850 conf -8.
Oc1cc(NCc2cccnc2)ccc1-c1nc2ccccc2o1 was read as AHR act 6, HDAC3 inh 4, CTSL1 counter 5, FXN GAA850 act 11*, M18AAP inhibitor -4, SENP1 inh -21, GAA30 FXN cntr 81* and FXN GAA850 conf 44*.
Screening CN(C)c1ccc(N=Nc2ccccc2C(=O)OCC(=O)Nc2ccccc2C(F)(F)F)cc1 returned FXN GAA850 act 7.6*, M18AAP inhibitor -6, SENP1 inh 5, GAA30 FXN cntr 73* and FXN GAA850 conf 23*.
For O=S(=O)(CCN1CCN(C(c2ccccc2)c2ccccc2)CC1)C(F)(F)F the results were AHR act -2, HDAC3 inh 2, CTSL1 counter -2, FXN GAA850 act 7.8*, M18AAP inhibitor 3, SENP1 inh -1, GAA30 FXN cntr 37* and FXN GAA850 conf 16*.
`O=C(NN=C1C2CC3CC(C2)CC1C3)c1cccs1` gave AHR act 4, HDAC3 inh -8, CTSL1 counter 1, FXN GAA850 act 8.8*, M18AAP inhibitor -3, SENP1 inh 1, GAA30 FXN cntr 24* and FXN GAA850 conf 11*.
Screening O=C(CCN1CCN(C(=O)c2ccccc2)CC1)c1ccc(Br)cc1 returned AHR act -3, HDAC3 inh 4, CTSL1 counter 0, FXN GAA850 act 0, M18AAP inhibitor -4 and SENP1 inh 1.
For CN(Cc1cccs1)C(=O)c1ccc(Cl)c(S(=O)(=O)N2CCCCCC2)c1 the results were AHR act 6, HDAC3 inh 8, FXN GAA850 act -2 and SENP1 inh 0.
